Measured values taken from ChEMBL document CHEMBL2150889, “Azetidinyl oxadiazoles as potent mGluR5 positive allosteric modulators” (Bioorg Med Chem Lett, 2012).

Assays:
[1] = target: T1, Metabotropic glutamate receptor 5 (Homo sapiens, UniProt P41594); assay: Positive allosteric modulation of human mGluR5 expressed in recombinant HEK293 cells by FLIPR assay; type: cell-based
How it was run: (§1)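 HEK293 cells recombinantly expressing human mGluR5 were seeded at 2×10^4 cells/well on poly-D-lysine. They were incubated overnight at 37 °C in glutamate/glutamine-free medium, then loaded for 1 h at 37 °C with calcium 5 dye containing 3 U/ml glutamic pyruvic transaminase and 3 mM sodium pyruvate. Calcium flux was read by FLIPR.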

[2] = target: T1, Metabotropic glutamate receptor 5; assay: Negative allosteric modulation of human mGluR5 expressed in recombinant HEK293 cells by FLIPR assay; type: cell-based; details: for inhibition: concentration not given here; how it was run: as §1

Row | SMILES | EC50 [1] [nM] | Emax [1] [%] | IC50 [2] [nM] | inhibition [2] [%] | Activity [1] [%]
1 | COC1CCN(C(=O)N2CC(c3nc(-c4cccc(Cl)c4)no3)C2)CC1 | > 10000 | 11 | > 10000 |  | 
2 | Cc1cccc(-c2noc(C3CN(C(=O)c4cccc(F)c4)C3)n2)c1 | > 10000 | 15 | 2100 | 62 | 
3 | O=C(c1ccc(F)c(F)c1)N1CC(c2nc(-c3cccc(F)c3)no2)C1 | 3200 | 35 | > 10000 |  | 50
4 | O=C(C1CCC(C(F)(F)F)CC1)N1CC(c2nc(-c3cccc(F)c3)no2)C1 (stereo not drawn) | 680 | 56 | > 10000 |  | 37
5 | CC1CCN(C(=O)N2CC(c3nc(-c4cccc(Cl)c4)no3)C2)C1 (stereo not drawn) | > 10000 | 88 | > 10000 | 80 | 
6 | CC1CCCN(C(=O)N2CC(c3nc(-c4cccc(Cl)c4)no3)C2)C1 (stereo not drawn) | > 10000 | 6 | 3400 | 69 | 
7 | Cc1cccc(-c2noc(C3CN(S(=O)(=O)c4ccc(Cl)cc4)C3)n2)c1 | > 10000 | 3 | 1100 | 75 | 
8 | O=C([C@H]1CC2CCC1C2)N1CC(c2nc(-c3cccc(Cl)c3)no2)C1 (stereo partly drawn) | 74 | 120 |  |  | 
9 | Cc1cccc(-c2noc(C3CN(C(=O)C4CCCO4)C3)n2)c1 (stereo not drawn) | > 10000 | 3 | 1900 | 79 | 
10 | Cc1cccc(-c2noc([C@@H]3CCN3C(=O)Cc3ccc(F)cc3)n2)c1 | 1900 | 24 | > 10000 |  | 30
11 | O=C(C1CCCCC1)N1CC(c2nc(-c3cccc(F)c3)no2)C1 | 1000 | 46 | > 10000 |  | 19
12 | Cc1cccc(-c2noc(C3CN(C(=O)C4CCCC4)C3)n2)c1 | > 10000 | -7 | 2500 | 70 | 
13 | Cc1cccc(S(=O)(=O)N2CC(c3nc(-c4cccc(Cl)c4)no3)C2)c1 | > 10000 | -2 | 390 | 82 | 
14 | O=C(N1CCCCCC1)N1CC(c2nc(-c3cccc(Cl)c3)no2)C1 | 47 | 44 | > 10000 |  | 41
15 | O=C(C1CCCO1)N1CC(c2nc(-c3cccc(Cl)c3)no2)C1 (stereo not drawn) | > 10000 | -3 | 890 | 79 | 
16 | O=C(C1CCC2(CCC2)CC1)N1CC(c2nc(-c3cccc(Cl)c3)no2)C1 | 1100 | 40 | > 10000 |  | 24
17 | Cc1cccc(-c2noc([C@@H]3CCN3C(=O)c3ccc(F)c(F)c3)n2)c1 | 1500 | 51 | > 10000 |  | 92
18 | O=C([C@@H]1CC2CCC1C2)N1CC(c2nc(-c3cccc(Cl)c3)no2)C1 (stereo partly drawn) | 98 | 66 |  |  | 
19 | Cc1cccc(-c2noc(C3CN(S(=O)(=O)c4ccc(F)cc4)C3)n2)c1 | > 10000 | 6 | 950 | 74 | 
20 | O=C(Cc1ccc(F)cc1)N1CC[C@H]1c1nc(-c2cccc(F)c2)no1 | 1200 | 29 | > 10000 |  | 12
21 | Cc1cccc(-c2noc(C3CN(C(=O)c4ccc(F)cc4)C3)n2)c1 | 1400 | 32 | > 10000 | 50 | 
22 | Cc1ccc(S(=O)(=O)N2CC(c3nc(-c4cccc(C)c4)no3)C2)cc1 | > 10000 | 1 | 670 | 80 | 
23 | O=S(=O)(c1ccc(F)cc1)N1CC(c2nc(-c3cccc(Cl)c3)no2)C1 | > 10000 | -7 | 130 | 85 | 

Row | SMILES | EC50 [1] [nM] | Emax [1] [%] | IC50 [2] [nM] | inhibition [2] [%] | Activity [1] [%]
24 | Cc1cccc(-c2noc(C3CN(C(=O)C4CCC(C(F)(F)F)CC4)C3)n2)c1 (stereo not drawn) | 1000 | 36 | > 10000 | 3 | 
25 | Cc1cccc(-c2noc(C3CN(C(=O)c4ccccc4F)C3)n2)c1 | > 10000 | 5 | 1400 | 64 | 
26 | Cc1ccc(S(=O)(=O)N2CC(c3nc(-c4cccc(Cl)c4)no3)C2)cc1 | > 10000 | 2 | 920 | 75 | 
27 | Cc1ccc(C(=O)N2CC(c3nc(-c4cccc(F)c4)no3)C2)cc1 | 6800 | 27 | > 10000 |  | 30
28 | COC1CCCN(C(=O)N2CC(c3nc(-c4cccc(Cl)c4)no3)C2)C1 (stereo not drawn) | > 10000 | -14 | 1830 | 80 | 
29 | CC1CCC(C(=O)N2CC(c3nc(-c4cccc(Cl)c4)no3)C2)CC1 (stereo not drawn) | 1500 | 75 | > 10000 |  | 120
30 | Cc1cccc(-c2noc(C3CN(C(=O)C4CCOC4)C3)n2)c1 (stereo not drawn) | > 10000 | -7 | 1300 | 80 | 
31 | CC1CCC(C(=O)N2CC(c3nc(-c4cccc(F)c4)no3)C2)CC1 (stereo not drawn) | 2200 | 47 | > 10000 |  | 11
32 | Cc1cccc(-c2noc([C@@H]3CCN3C(=O)c3ccc(C#N)cc3)n2)c1 | > 10000 | 88 | 1400 | 72 | 
33 | O=C(c1ccccc1F)N1CC(c2nc(-c3cccc(Cl)c3)no2)C1 | > 10000 | -12 | 670 | 86 | 
34 | Cc1cccc(-c2noc([C@@H]3CCN3C(=O)c3ccccc3F)n2)c1 | > 10000 | 6.2 | 1800 | 58 | 
35 | O=C(c1cccc(F)c1)N1CC(c2nc(-c3cccc(Cl)c3)no2)C1 | > 10000 | -12 | 780 | 87 | 
36 | O=C([C@@H]1CC2CCC1C2)N1CC(c2nc(-c3cccc(F)c3)no2)C1 (stereo partly drawn) | 100 | 110 |  |  | 
37 | O=C(c1ccc(F)cc1)N1CC(c2nc(-c3cccc(F)c3)no2)C1 | 2400 | 40 | > 10000 |  | 6
38 | Cc1cccc(-c2noc(C3CN(S(=O)(=O)c4cccc(C)c4)C3)n2)c1 | > 10000 | -4 | 650 | 76 | 
39 | O=C([C@H]1CC2CCC1C2)N1CC(c2nc(-c3ccccc3)no2)C1 (stereo partly drawn) | 120 | 160 |  |  | 
40 | O=S(=O)(c1ccc(Cl)cc1)N1CC(c2nc(-c3cccc(Cl)c3)no2)C1 | > 10000 | 7 | 170 | 79 | 
41 | Cc1cccc(-c2noc(C3CN(C(=O)C4CCCC(C)C4)C3)n2)c1 (stereo not drawn) | 500 | 46 | > 10000 |  | 19
42 | O=C(Cc1cccc(F)c1)N1CC[C@H]1c1nc(-c2cccc(F)c2)no1 | 2400 | 52 | > 10000 |  | 75
43 | Cc1cccc(-c2noc(C3CN(C(=O)C4CCC(C)CC4)C3)n2)c1 (stereo not drawn) | 970 | 68 | > 10000 |  | 49
44 | CC1CCN(C(=O)N2CC(c3nc(-c4cccc(Cl)c4)no3)C2)CC1 | 865 | 66 | > 10000 |  | 
45 | O=C([C@@H]1CC2CCC1C2)N1CC(c2nc(-c3ccccc3)no2)C1 (stereo partly drawn) | 400 | 88 |  |  | 
